# Rows were chosen to be rich in hits. Some 3.5% of all compounds tested hit in one or more screens of this group.
# MrgX1 antag: antagonists of human MrgX1 receptor | MRGX1-HEK293 calcium flux, Fluo-4, BAM8-22 antagonism; active compounds read low | B-score at 10 µM | actives 1.3% (n = 310,000);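 active = calcium-response B-score plate-corrected more than 3 library SD below zero, starting fluorescence within 5 deviations, no agonist response on first addition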;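 also: peak minus trough fluorescence over baseline after final BAM8-22 challenge near maximal dose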
# Target sequence (Q96LB2 whole entry, looked up): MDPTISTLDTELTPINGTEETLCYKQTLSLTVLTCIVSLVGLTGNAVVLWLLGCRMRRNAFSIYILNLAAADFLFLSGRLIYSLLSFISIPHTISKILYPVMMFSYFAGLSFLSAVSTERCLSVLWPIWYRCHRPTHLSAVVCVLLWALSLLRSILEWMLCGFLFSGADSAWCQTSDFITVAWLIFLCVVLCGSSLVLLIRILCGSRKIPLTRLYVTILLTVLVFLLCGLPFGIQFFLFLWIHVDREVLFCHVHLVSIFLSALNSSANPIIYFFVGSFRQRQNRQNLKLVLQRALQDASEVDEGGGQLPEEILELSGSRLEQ
# MrgX1 PAM: human MrgX1 positive allosteric modulation, primary screen | AID 588675 | B-score at 10 µM | MrgX1-HEK293, Fluo-4 calcium flux, FDSS; active compounds read high | actives 0.63% (n = 310,000) | Q96LB2;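 active = plate-corrected calcium response at least 3 library SD above typical, normal starting fluorescence, not activating the receptor alone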;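 also: compound read alongside a low EC10 to EC30 dose of BAM8-22 agonist; peak minus trough fluorescence over baseline measured at the second addition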
# RGS4 act: potentiators or activators of RGS4; HEK293 M3R/inducible RGS4, carbachol calcium flux Fluo4; active compounds read low; B-score at 10 µM; actives 0.92% (n = 310,000); AID 463111;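 active = B-score of the integrated calcium signal more than 4 SD below the library mean, with starting fluorescence not abnormally high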;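 also: negative B-score means reduced calcium response which marks RGS4 activation or potentiation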
#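 Assay system: HEK293 FlpIn-TREx cells, stable M3R, doxycycline-inducible RGS4 / Probe or stimulus: carbachol, ECmax concentration / Times: overnight RGS4 induction, 30 min dye load 37 °C, 20 min compound RT / Signal: kinetic calcium fluorescence imaging with Fluo4-AM dye, 2 µM / Measure: Agonist-evoked peak-minus-minimum fluorescence over baseline, integrated ratio, B score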
# RGS4 inh: human RGS4 inhibition; AID 463165; B-score at 10 µM; HEK293 M3R/RGS4 inducible, Fluo-4 calcium flux; active compounds read high; triggered by carbachol at its EC20; actives 0.45% (n = 310,000); P49798;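 active = B-score, a plate-corrected calcium signal, over three deviations above library mean, with baseline fluorescence within five deviations of library mean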;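 also: RGS4 expression induced by doxycycline in cells with stable M3 receptor; B-score is computed from the integrated fluorescence ratio over baseline after carbachol; higher B-score means a larger calcium signal and so more RGS4 inhibition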
# Target sequence (P49798 whole entry, looked up): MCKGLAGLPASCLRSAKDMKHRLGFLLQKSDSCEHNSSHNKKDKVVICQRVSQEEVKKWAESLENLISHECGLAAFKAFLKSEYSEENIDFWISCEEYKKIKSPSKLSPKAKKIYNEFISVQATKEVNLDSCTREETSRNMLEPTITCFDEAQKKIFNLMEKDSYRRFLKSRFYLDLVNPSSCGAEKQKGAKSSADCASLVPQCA
# MrgX1 agonist: agonists of human MrgX1 receptor; Q96LB2; MrgX1-HEK293 cells, Fluo-4 calcium fluorescence, agonist mode; active compounds read high; B-score at 10 µM; actives 0.44% (n = 310,000);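 active = calcium response B-score plate-corrected fluorescence ratio at least 3 library SD, with starting fluorescence B-score inside 5 SD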
#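 Material – MrgX1-expressing HEK293 cells · Input – 15,000 cells seeded per well · Dosing – compound as first of three additions · Times – overnight seeding, then 1 h dark dye loading · Measured by – kinetic Fluo-4 NW fluorescence of intracellular calcium · Read-out – B-scored fluorescence response ratio · Benchmarks – positive and negative control wells on each plate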
# RGS4 activ val: confirmation of RGS4 activators; shares compounds with RGS4 act; HEK293 M3R/RGS4 inducible, carbachol calcium flux Fluo4; inhibition, % at 10 µM; actives 89% (n = 1,100); AID 602282;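 active = inhibition above 3 SD of the buffer control wells, cut at about 41% in these data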;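 also: signal is the integrated peak-minus-minimum Fluo4 fluorescence over baseline ratio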
# M3R Ca counter: activity in cells without induced RGS4 expression | shares compounds with RGS4 act | HEK293 M3R non-induced RGS4, Fluo4 calcium flux; after carbachol challenge at its EC90 | inhibition, % at 10 µM | actives 82% (n = 1,100);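 active = inhibition exceeding 3 SD of buffer-only control wells, cut at about 26% in these data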;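 also: percent drop in integrated peak-minus-baseline over baseline Fluo4 ratio after carbachol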
# RGS4 inh valid: validation of RGS4 inhibitors. shares compounds with RGS4 inh. HEK293 M3R/RGS4, carbachol calcium Fluo-4 fluorescence; carbachol added at its EC20; 0 = buffer wells, 100 = carbachol control. calcium response, % at 10 µM. actives 65% (n = 1,700). AID 492999;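 active = duplicate-averaged calcium response above the buffer-only control mean plus 5 SD of those controls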;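 also: integrated fluorescence ratio F max minus min over baseline F0; higher response in RGS4-induced cells means RGS4 inhibition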
# M3R Ca ctr: counter-screen for RGS4 inhibitors: effect in non-induced cells; shares compounds with RGS4 inh; HEK293 M3R non-induced, carbachol calcium Fluo-4; submaximal (EC20) carbachol stimulus; buffer wells 0%, carbachol control wells 100%; activity (percent), % at 10 µM; actives 20% (n = 1,900); AID 493000; call rule not given here;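 also: RGS4 induction absent so cells express M3R without RGS4; higher means more calcium signal and flags a non-specific hit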
# RGS4 inh ctr2: second counter-screen for RGS4 inhibitors: non-induced cells without carbachol | calcium response (agonist-mode artifact), % at 10 µM | HEK293 M3R/RGS4 non-induced, Fluo-4 calcium, no carbachol; normalised: buffer wells 0%, carbachol wells 100% | shares compounds with RGS4 inh | actives 22% (n = 1,900);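 active = duplicate-averaged calcium rise in uninduced cells above buffer wells' mean plus 5 SD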
# MrgX1 ag reconf: reconfirmed activator of human MrgX1 receptor signaling; shares compounds with MrgX1 agonist; MrgX1-HEK293, Fluo-4 calcium fluorescence, FDSS; activation, % at 10 µM; actives 78% (n = 600); AID 602412;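 active = calcium signal rise, corrected for plate position, at least 3 library SD high, with starting brightness within 5 such deviations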
# MrgX1 PAM conf: reconfirmed allosteric activator of human MrgX1 receptor; shares compounds with MrgX1 PAM; MrgX1-HEK293, Fluo-4 calcium fluorescence, FDSS; activation (ratio percentage), % at 10 µM; actives 13% (n = 1,200);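 active = ratio at least 3 SD above the weak peptide control, stable starting fluorescence, no direct agonism earlier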;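 also: compound followed by low BAM8-22 agonist challenge near EC20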
# MrgX1 ant reconf: confirmation of human MrgX1 receptor antagonists; shares compounds with MrgX1 antag; MrgX1-HEK293, BAM8-22 calcium flux, Fluo-4; active compounds read low; remaining BAM8-22 calcium response % of control (active compounds read low), % at 10 µM; actives 19% (n = 2,300);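 active = remaining agonist calcium response no higher than 100% minus 3 SD of agonist-only control wells, with starting fluorescence near control levels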;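 also: agonist BAM8-22 given at a near maximal EC90 to ECmax level; peak minus minimum fluorescence divided by baseline after agonist addition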
# HEK293 Ca flux: counter-screen for MrgX1 antagonists: effect in parental HEK293 cells; shares compounds with MrgX1 antag; Fluo-4 calcium fluorescence, FDSS; fluorescence ratio F(max-min)/F0 at 10 µM; actives 2% (n = 4,000); AID 624111;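 active = duplicate-averaged calcium fluorescence ratio at least three times the standard deviation of buffer wells, a nonspecific response in parental cells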
# HEK293 Ca counter: MrgX1 allosteric activator counter-screen hit in parental HEK293 cells; AID 624114; fluorescence ratio F(max-min)/F0 at 10 µM; parental HEK293 calcium flux, Fluo-4 fluorescence ratio; active compounds read high; actives 0.4% (n = 4,000); shares compounds with MrgX1 antag;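 active = calcium fluorescence ratio, averaged over duplicates, at least 3 SD of the buffer-well ratio, meaning a nonspecific response in receptor-free cells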;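 also: untransfected parental HEK293 lacking MrgX1 used as counterscreen for MrgX1 allosteric activators; fluorescence change taken during the second addition on a kinetic imager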
# HEK293 Ca cntr2: MrgX1 activator counter-screen hit in parental HEK293 cells; Fluo-4 calcium fluorescence (FDSS); active compounds read high; actives 8.7% (n = 4,000); fluorescence ratio F(max-min)/F0 at 10 µM; AID 624115; shares compounds with MrgX1 antag;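 active = calcium fluorescence ratio at least three times the spread of buffer wells, meaning a non-specific response in parental cells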
# Starred values were filed as active, the others as inactive; i = inactive; · = no result shown.
SMILES,MrgX1 antag,MrgX1 PAM,RGS4 act,RGS4 inh,MrgX1 agonist,RGS4 activ val,M3R Ca counter,HEK293 Ca flux,HEK293 Ca counter,HEK293 Ca cntr2,others
c1ccc(Cn2nnc3cnccc32)cc1,-6.7*,i,-8.4*,i,i,0,0,i,i,i,MrgX1 ant reconf=i
CCSc1n[nH]c2nc3c(c(=O)n12)C1(CCCC1)Cc1ccccc1-3,i,i,i,i,i,·,·,·,·,·,M3R Ca ctr=i;RGS4 inh ctr2=i
COCCCNC(=S)N(CCCN(C)C)Cc1cc2cc3c(cc2[nH]c1=O)OCCO3,i,i,i,i,i,·,·,·,·,·,RGS4 inh valid=i;M3R Ca ctr=i;RGS4 inh ctr2=i
O=C(Nc1ccc2ccccc2c1)C(=O)C1C(=O)Nc2ccccc21 (configuration not stated),i,6.9*,i,8.1*,i,·,·,·,·,·,RGS4 inh valid=12%*;M3R Ca ctr=i;RGS4 inh ctr2=i
CCOC(=O)C1(CCOc2ccccc2)CCN(Cc2ccc3nonc3c2)CC1,i,i,i,i,i,·,·,·,·,·,
O=C(CN1C(=O)/C(=C\c2ccccc2Cl)Oc2ccccc21)NCc1cccnc1,i,i,i,i,i,·,·,·,·,·,
C=CCSC(=C(C#N)C#N)c1cc2c([nH]1)CCCC2,i,i,-9.2*,i,i,90*,32*,·,·,·,
CC1(C)CC(=O)C2=C(C1)Nc1ccccc1NC2,i,i,-7.9*,i,34*,0,0,i,i,i,MrgX1 ag reconf=i
O=C(CSc1nc2ccccc2c2c1CCCC2)N1CCOCC1,i,19*,-9.3*,i,i,92*,92*,i,i,i,MrgX1 PAM conf=i
COc1ccccc1/C=C/C(=O)OCC(=O)NCc1ccco1,i,i,i,i,i,·,·,·,·,·,
Cc1ccc(S(=O)(=O)N2CCCOC2CNC(=O)C(=O)NC2CCCCC2)cc1 (configuration not stated),i,i,i,i,i,·,·,·,·,·,RGS4 inh valid=i;M3R Ca ctr=i;RGS4 inh ctr2=i
COc1ccccc1-c1c(C#N)c(N)nc2c1CCc1ccccc1-2,i,12*,-7.6*,i,i,89*,52*,i,i,i,MrgX1 PAM conf=i
COc1ccc(C(=O)COC(=O)c2cnc(C)cn2)c(OC)c1,i,i,i,i,i,·,·,·,·,·,
COc1ccc(/C=C2\CCCC3C2=NN(C(=O)CSc2ncn[nH]2)C3c2ccc(OC)cc2)cc1 (configuration not stated),i,i,i,i,i,·,·,·,·,·,M3R Ca ctr=i;RGS4 inh ctr2=i
Cc1ccc(Cn2nnc3c(=O)[nH]c(C4CCN(C(=O)Cc5cccs5)CC4)nc32)cc1,i,i,i,i,i,·,·,·,·,·,M3R Ca ctr=i;RGS4 inh ctr2=i
Cc1ccc(N(CC(=O)NCc2ccco2)C(=O)CCC(=O)Nc2ccccn2)c(C)c1,i,i,i,i,i,·,·,·,·,·,
CC(C)(C)OC(=O)CC12CCCCC1NC(=O)O2 (configuration not stated),i,i,i,i,i,·,·,·,·,·,
Cc1nc(Sc2ccccc2)c(C#N)cc1-c1ccccc1,i,6.8*,-10*,i,i,94*,63*,i,i,i,MrgX1 PAM conf=i
OCCCNc1ncnc2oc(-c3ccccc3)c(-c3ccccc3)c12,-5*,i,-8.4*,i,i,0,0,i,i,i,MrgX1 ant reconf=i
Cc1nc(Nc2nc(CSc3nc4ccccc4[nH]3)cc(=O)[nH]2)nc2ccccc12,-5.2*,i,-13*,i,i,62*,0,i,i,i,MrgX1 ant reconf=83%*
O=C(CSc1cccc[n+]1[O-])Nc1cc2c(cc1Cl)C(=O)c1ccccc1C2=O,i,i,i,12*,i,·,·,·,·,·,RGS4 inh valid=65%*;M3R Ca ctr=i;RGS4 inh ctr2=i
C=CCn1c(SCCN2CCCC2)nc2c([nH]c3ccccc32)c1=O,-4.6*,i,-8.4*,i,i,64*,0,i,i,i,MrgX1 ant reconf=i
COc1cccc(NC(=O)Nc2nc(-c3ccc(OC)c(OC)c3)cs2)c1,-7*,i,-8.1*,i,i,92*,85*,i,i,i,MrgX1 ant reconf=22%*
CCC(C(=O)OCC(=O)Nc1cc(Cl)cc(Cl)c1)c1ccccc1 (configuration not stated),i,i,-8.4*,i,i,74*,26*,·,·,·,
COC(=O)C1=C(C(=O)OC)[C@@H]2N(C)c3ccccc3[C@@]23C[C@@H](CO)N(C(=O)NCCBr)C3=N1,i,i,i,i,i,·,·,·,·,·,
Cc1nc2ccccc2cc1OCc1ccc(Cl)cc1,i,i,i,i,i,·,·,·,·,·,
CCCc1ccc(Oc2cn[nH]c2-c2ccc(O)c(C)c2O)cc1,-6.8*,i,-9.1*,i,i,93*,94*,i,i,i,MrgX1 ant reconf=i
O=C(Nc1ccccc1)/C(=C/c1ccccc1)c1ccccc1,i,i,i,i,i,·,·,·,·,·,

# Screens deposited in PubChem BioAssay by Johns Hopkins Ion Channel Center.
